In ChEMBL document CHEMBL1156534, “Hemopressin is an inverse agonist of CB1 cannabinoid receptors” (Proc Natl Acad Sci U S A, 2007):
Activity calls are given as the source filed them.

Key:
[1] = target: Cannabinoid receptor 2 (Homo sapiens) (UniProt P34972); experiment: Antagonist activity at CB2 receptor expressed in HEK293 cells assessed as blockade of secreted alkaline phosphatase activity at 1 uM after 6 hrs relative to control; type: functional, cell-based
In short: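 HEK-293 cells transfected with 5 μg pCRE-SeAP plus 1 μg Flag-tagged CB₁ or CB₂ receptor, 30,000 cells/well, serum-starved 16–18 h. Stimulated 6 h in serum-free medium with 10 μM forskolin and 100 nM agonist, without or with 1 μM test peptide. Supernatant diluted in pH 7.2 buffer, heated 65°C 20 min, then CSPD chemiluminescence read. Mean ± SEM, n = 6.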

[2] = target: T1, Cannabinoid receptor 2 (Rattus norvegicus) (UniProt Q9QZN9); experiment: Antagonist activity at Long-Evans rat spleen CB2 receptor assessed as blockade of Hu210-mediated decrease in adenylate cyclase activity; type: functional, tissue-based
T1 sequence (whole entry): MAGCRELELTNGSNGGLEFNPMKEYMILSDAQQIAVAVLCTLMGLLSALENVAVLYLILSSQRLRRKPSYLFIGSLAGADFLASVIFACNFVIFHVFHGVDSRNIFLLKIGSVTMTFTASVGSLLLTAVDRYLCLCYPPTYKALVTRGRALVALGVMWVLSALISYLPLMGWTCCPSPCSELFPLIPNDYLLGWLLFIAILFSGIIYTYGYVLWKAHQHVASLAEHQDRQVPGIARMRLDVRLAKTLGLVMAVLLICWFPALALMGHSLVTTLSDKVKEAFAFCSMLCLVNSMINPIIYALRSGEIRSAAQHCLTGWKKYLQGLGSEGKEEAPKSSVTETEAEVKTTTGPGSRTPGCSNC
In short: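 Membranes (10 μg) came from striatum (CB1) or spleen (CB2). They were tested in GTPγS-binding or adenylyl cyclase assays with Hu-210 and test ligand (0–1 μM), or with Hu-210 curves with or without 10 μM peptide; a 1 μM single-point combination was also used. Mean ± SE of triplicates.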

[3] = target: Cannabinoid receptor 1 (Homo sapiens) (UniProt P21554); experiment: Antagonist activity at CB1 receptor expressed in Neuro 2A cells assessed as blockade of Hu210-mediated decrease in secreted alkaline phosphatase activity at 1 uM; type: functional, cell-based
In short: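 Neuro 2A cells co-expressing pCRE-SeAP and CB1 were serum-starved 16–18 h, then given 10 μM forskolin plus 100 nM Hu-210, with or without 1 μM peptide, for 6 h without serum. Secreted alkaline phosphatase in heat-treated supernatant was measured by CSPD luminescence. Mean ± SEM of sextuplicates, n = 2.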

[4] = test system: Rattus norvegicus; experiment: Antihyperalgesic effects in Wistar rat assessed as reduction of carrageenan-induced paw pressure at 0.5 ug/kg, intrathecal after 3 hrs; type: functional, organism-based
In short: (§1)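 Male Wistar rats (200 g) received carrageenan 200 μg/paw intraplantar in saline into the right hind paw. Peptide was given at the same time: intraplantar 10 μg/paw, intrathecal 0.5 or 5 μg/kg, or oral 50 or 100 μg/kg; saline-treated rats served as controls. Paw-pressure withdrawal threshold (force ramp 16 g/s) was read at 0 and 3 h. n = 6–8.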

[5] = test system: Rattus norvegicus; experiment: Antihyperalgesic effects in Wistar rat assessed as reduction of carrageenan-induced paw pressure at 5 ug/kg, intrathecal after 3 hrs; type: functional, organism-based; in short: as §1
[6] = test system: Rattus norvegicus; experiment: Antihyperalgesic effects in Wistar rat assessed as reduction of carrageenan-induced paw pressure at 50 ug/kg, po after 3 hrs; type: functional, organism-based; in short: as §1
[7] = test system: Rattus norvegicus; experiment: Antihyperalgesic effects in Wistar rat assessed as reduction of carrageenan-induced paw pressure at 100 ug/kg, po after 3 hrs; type: functional, organism-based; in short: as §1
[8] = target: T2, Type-2 angiotensin II receptor (Homo sapiens) (UniProt P50052); experiment: Antagonist activity at AT2 angiotensin receptor expressed in SKNSH cells assessed as blockade of angiotensin 2-induced increase in antibody recognition at 100 nM by ELISA; type: functional, cell-based; design: scale not given: the % may be the effect or the level left
T2 sequence (whole entry): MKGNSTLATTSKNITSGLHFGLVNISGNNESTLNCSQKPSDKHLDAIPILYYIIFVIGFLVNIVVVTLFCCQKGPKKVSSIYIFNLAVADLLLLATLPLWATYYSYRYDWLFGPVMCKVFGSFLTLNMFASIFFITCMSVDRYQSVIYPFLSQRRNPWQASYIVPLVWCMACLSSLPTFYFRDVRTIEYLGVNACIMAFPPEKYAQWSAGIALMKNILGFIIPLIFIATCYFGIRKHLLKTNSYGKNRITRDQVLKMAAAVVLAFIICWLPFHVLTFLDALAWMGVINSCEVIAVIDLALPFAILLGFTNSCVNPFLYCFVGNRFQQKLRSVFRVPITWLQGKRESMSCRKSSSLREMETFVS

[9] = target: T3, B2 bradykinin receptor (Homo sapiens) (UniProt P30411); experiment: Antagonist activity at B2 bradykinin receptor expressed in SKNSH cells assessed as blockade of bradykinin-induced increase in antibody recognition at 100 nM by ELISA; type: functional, cell-based; design: scale not given: the % may be the effect or the level left
T3 sequence (whole entry): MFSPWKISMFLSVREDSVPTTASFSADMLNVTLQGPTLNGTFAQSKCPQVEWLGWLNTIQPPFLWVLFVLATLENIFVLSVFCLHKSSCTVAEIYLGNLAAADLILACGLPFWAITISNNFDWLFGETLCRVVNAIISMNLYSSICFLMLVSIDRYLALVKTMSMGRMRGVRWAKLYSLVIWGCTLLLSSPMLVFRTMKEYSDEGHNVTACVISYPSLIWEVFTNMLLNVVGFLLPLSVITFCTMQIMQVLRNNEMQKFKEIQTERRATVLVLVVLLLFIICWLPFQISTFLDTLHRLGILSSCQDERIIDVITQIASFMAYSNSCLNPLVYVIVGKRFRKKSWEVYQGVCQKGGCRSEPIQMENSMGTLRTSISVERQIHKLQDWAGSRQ

[10] = target: T4, Type-1 angiotensin II receptor (Homo sapiens) (UniProt P30556); experiment: Antagonist activity at AT1 angiotensin receptor expressed in HEK293 cells assessed as blockade of secreted alkaline phosphatase activity at 1 uM after 6 hrs relative to control; type: functional, cell-based
T4 sequence (whole entry): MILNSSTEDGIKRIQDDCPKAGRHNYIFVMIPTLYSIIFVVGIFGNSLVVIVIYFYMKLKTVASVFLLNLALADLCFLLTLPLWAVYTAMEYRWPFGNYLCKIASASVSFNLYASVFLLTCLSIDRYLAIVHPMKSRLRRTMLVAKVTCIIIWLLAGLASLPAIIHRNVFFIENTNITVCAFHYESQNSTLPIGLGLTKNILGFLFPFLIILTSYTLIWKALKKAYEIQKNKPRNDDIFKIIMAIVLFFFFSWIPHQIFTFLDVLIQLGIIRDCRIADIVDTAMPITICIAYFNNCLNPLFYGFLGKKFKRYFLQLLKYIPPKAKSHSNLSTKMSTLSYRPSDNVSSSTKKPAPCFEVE
In short: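 HEK-293 cells transiently co-transfected with pCRE-SeAP and a Flag-tagged receptor, 30,000 cells/well on poly-L-lysine. They were serum-starved 16–18 h, then exposed 6 h in serum-free medium to 10 μM forskolin (omitted for β2) plus the receptor agonist (100 nM), with or without peptide (1 μM). Heat-treated supernatant SeAP was read by CSPD chemiluminescence. Mean ± SEM, n = 6.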

[11] = target: Delta-type opioid receptor (Homo sapiens) (UniProt P41143); experiment: Antagonist activity at delta opioid receptor expressed in SKNSH cells at 100 nM by ELISA relative to control; type: functional, cell-based; design: scale not given: the % may be the effect or the level left
Sequence of Delta-type opioid receptor (Homo sapiens) (P41143 whole entry): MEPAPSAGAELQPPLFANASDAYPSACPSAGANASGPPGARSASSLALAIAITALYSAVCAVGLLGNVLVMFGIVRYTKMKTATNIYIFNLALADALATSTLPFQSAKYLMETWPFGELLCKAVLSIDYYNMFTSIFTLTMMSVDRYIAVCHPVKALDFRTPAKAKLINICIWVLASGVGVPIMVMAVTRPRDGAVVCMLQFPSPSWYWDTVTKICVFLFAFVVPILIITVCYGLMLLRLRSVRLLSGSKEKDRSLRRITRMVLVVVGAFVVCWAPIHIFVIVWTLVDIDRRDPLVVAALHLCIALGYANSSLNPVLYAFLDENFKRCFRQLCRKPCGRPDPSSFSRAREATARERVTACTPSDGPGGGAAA

Sequence of Cannabinoid receptor 2 (Homo sapiens) (P34972 whole entry): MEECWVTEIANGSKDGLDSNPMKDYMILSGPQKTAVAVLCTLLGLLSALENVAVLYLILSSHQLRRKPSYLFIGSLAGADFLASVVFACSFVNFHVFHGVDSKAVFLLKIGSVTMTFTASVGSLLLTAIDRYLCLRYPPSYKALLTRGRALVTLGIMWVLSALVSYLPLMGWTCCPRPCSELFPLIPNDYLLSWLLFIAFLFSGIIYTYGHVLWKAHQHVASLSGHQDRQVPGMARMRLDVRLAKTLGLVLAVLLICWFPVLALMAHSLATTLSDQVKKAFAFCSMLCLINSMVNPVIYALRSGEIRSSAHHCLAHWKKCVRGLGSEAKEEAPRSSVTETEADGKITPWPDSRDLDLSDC
Sequence of Cannabinoid receptor 1 (Homo sapiens) (P21554 whole entry): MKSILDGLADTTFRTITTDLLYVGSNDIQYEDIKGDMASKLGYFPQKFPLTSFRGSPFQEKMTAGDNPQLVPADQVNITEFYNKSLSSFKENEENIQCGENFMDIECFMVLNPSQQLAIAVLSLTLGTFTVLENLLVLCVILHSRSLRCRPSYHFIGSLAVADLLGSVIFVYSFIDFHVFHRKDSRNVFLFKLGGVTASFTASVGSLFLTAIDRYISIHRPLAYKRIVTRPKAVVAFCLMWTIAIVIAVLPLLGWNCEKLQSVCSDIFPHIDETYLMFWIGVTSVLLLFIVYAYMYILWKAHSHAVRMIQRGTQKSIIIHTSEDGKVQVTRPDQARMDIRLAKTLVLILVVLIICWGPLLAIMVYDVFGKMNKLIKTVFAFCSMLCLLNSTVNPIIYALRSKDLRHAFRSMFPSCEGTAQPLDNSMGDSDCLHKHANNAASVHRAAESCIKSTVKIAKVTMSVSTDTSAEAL

CC(C)C[C@H](NC(=O)[C@H](Cc1ccccc1)NC(=O)[C@H](CCCCN)NC(=O)[C@H](Cc1ccccc1)NC(=O)[C@H](CC(N)=O)NC(=O)[C@@H](NC(=O)[C@@H]1CCCN1)C(C)C)C(=O)N[C@@H](CO)C(=O)N[C@@H](Cc1cnc[nH]1)C(=O)O [HEMOPRESSIN]
Activity [1]: 0.94 | Activity [2]: inactive | Activity [3]: Active | Activity [4]: Active | Activity [5]: Active | Activity [6]: Active | Activity [7]: Active | Activity [8]: 137% | Activity [9]: 149% | Activity [10]: 0.98 | Activity [11]: 101%
